Calls of active or inactive are those of the source. The calls are words filed in the database; no cut-off is given here.
Legend:
[1] = target: T1, Adrenergic receptor alpha-1 (Rattus norvegicus, UniProt P15823+P23944+P43140); experiment: Displacement of [3H]prazosin from alpha1-adrenergic receptor in rat cerebral cortex after 30 mins by scintillation counting; format: tissue-based
T1 sequence (P15823 whole entry): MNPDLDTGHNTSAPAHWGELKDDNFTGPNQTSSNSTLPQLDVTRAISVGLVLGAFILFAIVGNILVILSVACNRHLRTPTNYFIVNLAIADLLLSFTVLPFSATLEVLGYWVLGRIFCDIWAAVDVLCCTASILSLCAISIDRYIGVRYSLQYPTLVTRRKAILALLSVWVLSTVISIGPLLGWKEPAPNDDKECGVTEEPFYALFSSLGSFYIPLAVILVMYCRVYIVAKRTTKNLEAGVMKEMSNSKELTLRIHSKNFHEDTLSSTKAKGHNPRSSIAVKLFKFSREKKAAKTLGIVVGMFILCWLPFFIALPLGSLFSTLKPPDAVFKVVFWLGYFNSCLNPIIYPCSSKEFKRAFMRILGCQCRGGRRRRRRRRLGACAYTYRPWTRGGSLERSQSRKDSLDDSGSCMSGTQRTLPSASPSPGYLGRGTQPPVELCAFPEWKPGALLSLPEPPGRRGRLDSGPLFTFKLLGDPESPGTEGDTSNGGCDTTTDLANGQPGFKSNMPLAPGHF
T1 sequence (P23944 whole entry): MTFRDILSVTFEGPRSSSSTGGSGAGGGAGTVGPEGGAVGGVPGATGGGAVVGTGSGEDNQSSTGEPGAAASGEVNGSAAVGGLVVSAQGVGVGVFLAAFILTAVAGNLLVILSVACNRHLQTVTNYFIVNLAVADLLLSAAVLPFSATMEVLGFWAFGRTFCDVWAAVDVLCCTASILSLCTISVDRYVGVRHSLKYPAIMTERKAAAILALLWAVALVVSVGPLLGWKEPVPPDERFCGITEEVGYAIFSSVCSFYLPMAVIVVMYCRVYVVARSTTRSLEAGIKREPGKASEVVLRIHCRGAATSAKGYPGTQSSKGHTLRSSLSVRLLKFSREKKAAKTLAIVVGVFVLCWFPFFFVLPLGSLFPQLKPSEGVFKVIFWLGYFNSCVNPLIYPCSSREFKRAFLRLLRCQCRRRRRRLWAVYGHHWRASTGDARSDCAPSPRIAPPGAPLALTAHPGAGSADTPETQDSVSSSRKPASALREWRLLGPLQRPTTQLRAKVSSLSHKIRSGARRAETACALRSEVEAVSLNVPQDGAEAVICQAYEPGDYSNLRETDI
T1 sequence (P43140 whole entry): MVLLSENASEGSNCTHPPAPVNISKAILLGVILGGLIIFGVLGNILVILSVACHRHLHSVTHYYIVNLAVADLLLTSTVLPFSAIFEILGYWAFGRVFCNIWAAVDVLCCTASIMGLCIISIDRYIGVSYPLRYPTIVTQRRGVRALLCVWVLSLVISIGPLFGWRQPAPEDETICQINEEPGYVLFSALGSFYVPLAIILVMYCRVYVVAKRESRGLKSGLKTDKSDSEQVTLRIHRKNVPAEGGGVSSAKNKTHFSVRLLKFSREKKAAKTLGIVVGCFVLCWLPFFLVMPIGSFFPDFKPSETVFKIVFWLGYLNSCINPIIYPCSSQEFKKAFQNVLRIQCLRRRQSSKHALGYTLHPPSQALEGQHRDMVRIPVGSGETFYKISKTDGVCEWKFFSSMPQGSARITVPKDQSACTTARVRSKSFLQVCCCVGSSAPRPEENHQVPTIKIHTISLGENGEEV
In short: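 Radioligand binding on rat brain tissue membranes, run in 96-well format. [3H]prazosin was used for α1 (n = 2) and [3H]CGP-12177 for β1 (n = 2). Ki was calculated by the Cheng–Prusoff equation.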

[2] = target: T2, 5-hydroxytryptamine receptor 1A (Homo sapiens, UniProt P08908); experiment: Displacement of [3H]8-OH-DPAT from human 5HT1A receptor expressed in HEK293 cells after 1 hr; format: cell-based
T2 sequence (P08908 whole entry): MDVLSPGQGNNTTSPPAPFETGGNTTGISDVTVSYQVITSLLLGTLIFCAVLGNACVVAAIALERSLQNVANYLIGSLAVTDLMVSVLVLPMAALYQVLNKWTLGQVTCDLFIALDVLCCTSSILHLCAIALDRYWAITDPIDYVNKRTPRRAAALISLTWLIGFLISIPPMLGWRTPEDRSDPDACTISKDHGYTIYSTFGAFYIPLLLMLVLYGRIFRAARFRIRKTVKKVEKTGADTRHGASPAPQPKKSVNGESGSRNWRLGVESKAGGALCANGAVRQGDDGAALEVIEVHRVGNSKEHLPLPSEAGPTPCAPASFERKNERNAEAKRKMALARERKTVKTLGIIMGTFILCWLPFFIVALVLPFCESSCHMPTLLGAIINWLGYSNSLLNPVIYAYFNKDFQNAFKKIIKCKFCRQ

[3] = test system: Rattus norvegicus; experiment: Anticonvulsant activity in Sprague-Dawley rat assessed as protection against maximal electroshock-induced seizures at 30 mg/kg, po after 0.25 hrs; format: functional, organism-based; design: dose 30 mg/kg
In short: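 Rats dosed orally at 30 mg/kg and tested in MES at several time points after dosing. Protection means seizures were prevented. Result is recorded as number of animals protected over number tested.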

[4] = test system: Mus musculus; experiment: Neurotoxicity in CF1 mouse assessed as minimal motor impairment at 100 mg/kg, ip after 4 hrs by rotorod test; format: toxicity, organism-based; design: dose 100 mg/kg, route intraperitoneal; details: in vivo
In short: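 Rotarod neurotoxicity screen in mice dosed i.p. at 30, 100 or 300 mg/kg, read 0.5 or 4 h after dosing. The animal must stay on a rod rotating at 6 rpm without falling, measured 3 times within 1 min. A fall counts as minimal motor impairment. Result is recorded as impaired animals over animals used.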

Compound: Cl.Cl.Cl.O=c1c2ccc(Cl)cc2oc2c(CN3CCN(CCO)CC3)cccc12
- Ki [1]: 3.93 µM
- Ki [2]: 4.5 µM
- Activity [3]: inactive
- Activity [4]: Non-toxic
